From ChEMBL document CHEMBL1938387 (J Med Chem, 2011) come the findings set out here.

For one data set, the system named is HT-29. As to the kind of experiment: Growth inhibition of human HT-29 cells after 72 hrs by methylene blue assay. Format: functional, cell-based. Particulars: HT-29, 72 h. The method in brief:
(§1)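 HT29, KB and MKN45 cells grown in DMEM, MEM or RPMI 1640 with 10% FBS at 37 °C in 5% CO2. Seeded at 8000−20000 cells/mL/well and allowed to adhere overnight. Exposed to various drug concentrations for 72 h, then methylene blue stain extracted with 1% N-lauroylsarcosine and A595 read. IC50 taken relative to untreated cells; means and standard errors, ≥3 independent experiments in duplicate.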

The subject of a further data set is MKN-45. The data set is described as follows: Growth inhibition of human MKN45 cells after 72 hrs by methylene blue assay. The class given is functional, cell-based. The conditions noted are these: MKN-45, 72 h. The method in brief:
as §1

The subject of the next data set is KB. As to the kind of experiment: Growth inhibition of human KB cells after 72 hrs by methylene blue assay. Format: functional, cell-based. The method in brief: as §1
Data set [1] concerns HUVEC. The data set is described as follows: Cytotoxicity against HUVEC assessed as reduction in cell viability at 15 to 120 uM. Format: cell-based. Particulars: human.
For data set [2], the species on record is Bos taurus. As to the kind of experiment: Displacement of [3H]cholchicine from bovine brain tubulin at 1 uM after 2 hrs by scintillation counting.
A short description of data set [3]: Growth inhibition of human KB-VIN10 cells after 72 hrs by methylene blue assay. Format: functional, cell-based. The conditions noted are these: KB-VIN10, 72 h. In a few lines: (§2)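 Resistant KB sublines were maintained in extra drug: KB-Vin10 in 10 nM vincristine, KB-S15 in 50 nM paclitaxel, KB-7D in 7 μM VP16. Cells were kept drug-free for 3 days before harvest. Seeded at 8000−20000 cells/mL/well and exposed 72 h. Read by methylene blue, A595 after N-lauroylsarcosine extraction. Means and standard errors of ≥3 experiments in duplicate.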

The species named for data set [4] is Bos taurus. The data set is described as follows: Displacement of [3H]cholchicine from bovine brain tubulin at 5 uM after 2 hrs by scintillation counting.
The subject of data set [5] is HUVEC. As to the kind of experiment: Antiangiogenic activity in HUVEC assessed as inhibition of capillary tube formation after 4 hrs by Matrigel matrix assay. Format: functional, cell-based. The conditions noted are these: Homo sapiens. The method in brief: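 HUVECs seeded at 2 × 10^4 cells/well on Matrigel in M199 with 20% FBS and 20 ng/mL VEGF. Capillaries formed over 4 h before test compound or DMSO vehicle was added. Imaged at addition and 4 h later. Capillary tube networks counted manually under a microscope at 100×, expressed relative to vehicle control. Mean ± SD of three separate experiments.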

For data set [6], the species on record is Bos taurus. As to the kind of experiment: Inhibition of bovine brain tubulin polymerization at 5 uM measured every 30 sec for 30 mins by turbidimetric assay.
Data set [7] is described as follows: Growth inhibition of human KB-S15 cells after 72 hrs by methylene blue assay. Format: functional, cell-based. Particulars: KB-S15, 72 h. The method in brief: as §2
Data set [8] in a line: Growth inhibition of human KB-7d cells after 72 hrs by methylene blue assay. Format: functional, cell-based. The conditions noted are these: KB7D. The method in brief: as §2
The species entered for data set [9] is Bos taurus. The data set is described as follows: (§3) Inhibition of bovine brain tubulin polymerization measured every 30 sec for 30 mins by turbidimetric assay.
Data set [10] is described as follows: as §3. Details: species or system Bos taurus.
For data set [11], the species on record is Bos taurus. The data set is described as follows: Displacement of [3H]cholchicine from bovine brain tubulin after 2 hrs by scintillation counting. In a few lines:
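Scintillation proximity assay: 0.08 μM [3H]colchicine plus test compound and 0.5 μg biotin-labeled tubulin in 80 mM PIPES pH 6.8, 1 mM EGTA, 10% glycerol, 1 mM MgCl2, 1 mM GTP, 2 h at 37 °C. Streptavidin SPA beads (80 μg) then added and counts read directly by scintillation counter.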
(In a radioligand displacement assay an active substance lowers the binding of a labelled ligand.)

SMILES strings stand for the structures. Activity calls are given as the source filed them. The calls are words filed in the database; no cut-off is given here. Where only a bound is given, the exact number is not on record here.

By IC50 is commonly meant the point on the concentration scale where inhibition reaches its midpoint. Read a low IC50 as greater potency. Turning to `COc1cc(-c2ccc3c(N)c(OC)ccc3n2)cc(OC)c1OC`, the IC50 in the data set on HT-29, in the data set with MKN-45 and in the data set with KB was greater than 5000 nM each time.

The term inhibition denotes the drop in the measured response relative to a control, in per cent. Consider `COc1cc(C(=O)c2ccc3c(O)c(OC)ccc3n2)cc(OC)c1OC`, for which the Activity result in the data set with HUVEC [1] was “Non-toxic”; in the data set with HUVEC [5], “Dose-dependent effect”. The IC50 with HT-29 stood at 3.1 nM; in data set [3], 5.8 nM; in the data set with MKN-45, 4.5 nM; in data set [7], 5.2 nM; in [8], 9.2 nM; in [10] it was 1500 nM. This compound also registered an IC50 in the data set with KB of 2.8 nM. Also, the figures for the inhibition in the data set filed under Bos taurus [2], in the data set listed under Bos taurus [4] and in the data set filed under Bos taurus [9] were 91%, 97% and “Dose-dependent effect”, respectively. Also, the inhibition entry in the data set listed under Bos taurus [6] was “Active”.

As for `COc1cc2c(c(OC)c1OC)-c1ccc(OC)c(=O)cc1[C@@H](NC(C)=O)CC2` [COLCHICINE], the IC50 turned out to be 16.2 nM in the data set on HT-29 and 19.2 nM with MKN-45.

In the case of `COc1cc(C(=O)c2ccc3c(Cl)c(OC)ccc3n2)cc(OC)c1OC`, the IC50 with HT-29 stood at 51 nM; in the data set on MKN-45, 60 nM; in the data set with KB, 45 nM.

As to `COc1cc(C(=O)c2ccc3c(I)c(OC)ccc3n2)cc(OC)c1OC`, the IC50 in the data set on HT-29 worked out at 1090 nM; with MKN-45 it was 819 nM; in the data set on KB, 451 nM.

Consider `CC[C@]1(O)C[C@H]2CN(CCc3c([nH]c4ccccc34)[C@@](C(=O)OC)(c3cc4c(cc3OC)N(C=O)[C@H]3[C@@](O)(C(=O)OC)[C@H](OC(C)=O)[C@]5(CC)C=CCN6CC[C@]43[C@@H]65)C2)C1` [VINCRISTINE], for which the half-maximal inhibitory concentration (IC50) in data set [3] was determined as 90.1 nM; in [7], 17.6 nM; in data set [8], 1.2 nM.

Turning to `CC(=O)O[C@H]1C(=O)[C@@]2(C)[C@H]([C@H](OC(=O)c3ccccc3)[C@]3(O)C[C@H](OC(=O)[C@H](O)[C@@H](NC(=O)c4ccccc4)c4ccccc4)C(C)=C1C3(C)C)[C@]1(OC(C)=O)CO[C@@H]1C[C@@H]2O` [PACLITAXEL], the IC50 in [3] stood at 16500 nM; in [7] it was 273 nM; in [8], 7.9 nM.

As for `COc1cc([C@@H]2c3cc4c(cc3[C@@H](O[C@@H]3O[C@@H]5CO[C@@H](C)O[C@H]5[C@H](O)[C@H]3O)[C@H]3COC(=O)[C@H]23)OCO4)cc(OC)c1O` [ETOPOSIDE], the IC50 in data set [3] came to 23000 nM; in [7], 3500 nM; in data set [8], 54000 nM.

In the case of `COc1cc(S(=O)(=O)c2ccc3c(N)c(OC)ccc3n2)cc(OC)c1OC`, the IC50 stood at 16 nM in the data set on HT-29; 2.8 nM in [3]; 4 nM in the data set on MKN-45; 2.5 nM in data set [7]; 2.4 nM in data set [8]; 2000 nM in data set [10]. Inhibition in the data set on KB was half-maximal at 18 nM (IC50). The inhibition was 65% in the data set listed under Bos taurus [2], 85% in the data set listed under Bos taurus [4], “Dose-dependent effect” in the data set filed under Bos taurus [11] and “Dose-dependent effect” in the data set listed under Bos taurus [9]. For the same compound, in the data set filed under Bos taurus [6], the inhibition result was “Active”.

On to `COc1cc(Oc2ccc3c(N)c(OC)ccc3n2)cc(OC)c1OC`, for which the half-inhibitory concentration (IC50) worked out at 139 nM with HT-29; 78.8 nM in data set [3]; 61 nM in the data set with MKN-45; 42.9 nM in data set [7]; 76.2 nM in data set [8]; 5800 nM in [10]. This compound came in with an IC50 in the data set with KB of 31 nM. Further, the inhibition in the data set filed under Bos taurus [2] is 44%; in the data set listed under Bos taurus [4], 60%.

Turning to `COc1cc(Sc2ccc3c(N)c(OC)ccc3n2)cc(OC)c1OC`, the IC50 was 40 nM in the data set on HT-29, 28 nM in the data set on MKN-45 and 59 nM in the data set with KB.

On to `COc1cc(Nc2ccc3c(N)c(OC)ccc3n2)cc(OC)c1OC`, for which the IC50 in the data set with HT-29, in the data set with MKN-45 and in the data set with KB was greater than 5000 nM in each case.

`COc1cc(C(=O)c2ccc3c(Br)c(OC)ccc3n2)cc(OC)c1OC`: the IC50 in the data set on HT-29 is 195 nM; with MKN-45, 167 nM; in the data set with KB it was 108 nM.
